Test results published in ChEMBL document CHEMBL3400062, “Synthesis of novel C5-curcuminoid-fatty acid conjugates and mechanistic investigation of their anticancer activity” (Bioorg Med Chem Lett, 2015).
Converted amounts (≈) assume the structure as drawn.

Tests used:
[1] = Cytotoxicity against human CCL229 cells after 3 days by MTT assay; type: functional, cell-based; conditions: CCL229, 72 h
Procedure, shortened: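 CCL-229 colon cancer cells grown in F12K medium (2 mM L-glutamine, 1500 mg/L sodium bicarbonate), seeded at 10,000 cells/well. Compounds added at final 5–500 µg/mL. Incubation 3 days at 37°C, humidified 5% CO2. Viability read by MTT. IC50 is the concentration giving 50% viability, taken from dose-response curves. Triplicate, mean ± SEM.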

PBMC = test: Cytotoxicity against human PBMC after 3 days by MTT assay; type: cell-based; conditions: 72 h
Procedure, shortened: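 PBMCs from healthy volunteers cultured in IL-2-supplemented medium, seeded at 4×10^5–5×10^4 cells/well. Compounds added at final 2–100 µg/mL. Incubation 3 days at 37°C, humidified 5% CO2, then MTT read-out. IC50 is the concentration giving 50% viability, from dose-response curves. Triplicate, mean ± SEM.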

[2] = molecular target: T1, DNA topoisomerase 1 (Homo sapiens) (UniProt P11387); test: Inhibition of human DNA topoisomerase 1 using pHOT1 supercoiled DNA substrate incubated for 30 mins by ethidium bromide staining based gel electrophoresis method
T1 sequence (whole entry): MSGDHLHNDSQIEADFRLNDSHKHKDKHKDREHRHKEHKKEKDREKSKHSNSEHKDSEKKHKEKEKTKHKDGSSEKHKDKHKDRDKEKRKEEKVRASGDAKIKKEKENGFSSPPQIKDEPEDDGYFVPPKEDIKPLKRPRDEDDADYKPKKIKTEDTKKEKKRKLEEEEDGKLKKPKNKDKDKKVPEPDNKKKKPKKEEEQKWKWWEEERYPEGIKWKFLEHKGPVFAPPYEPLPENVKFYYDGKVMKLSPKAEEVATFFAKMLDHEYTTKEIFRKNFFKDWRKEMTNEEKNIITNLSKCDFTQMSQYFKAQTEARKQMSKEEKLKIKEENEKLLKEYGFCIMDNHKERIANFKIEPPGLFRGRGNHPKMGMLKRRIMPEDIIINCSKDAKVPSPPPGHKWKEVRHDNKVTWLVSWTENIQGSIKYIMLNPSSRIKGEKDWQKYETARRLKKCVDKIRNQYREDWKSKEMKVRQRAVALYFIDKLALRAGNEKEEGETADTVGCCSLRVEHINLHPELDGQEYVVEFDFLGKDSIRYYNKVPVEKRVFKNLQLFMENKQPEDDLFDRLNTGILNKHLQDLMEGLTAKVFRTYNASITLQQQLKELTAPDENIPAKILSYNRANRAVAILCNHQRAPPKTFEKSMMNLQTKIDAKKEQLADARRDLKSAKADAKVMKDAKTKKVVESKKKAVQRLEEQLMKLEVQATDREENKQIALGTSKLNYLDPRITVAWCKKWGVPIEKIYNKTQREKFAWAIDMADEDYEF
Procedure, shortened: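 Human DNA topoisomerase I kit with pHOT1 supercoiled DNA substrate. Compounds dissolved in 50% DMSO and tested at 10–1,500 μg/mL. Reactions run 30 min at 37°C, stopped with 10% SDS, then proteinase K 0.05 mg/mL for 15 min at 37°C. Products resolved on 1% agarose gel at 72V, stained with ethidium bromide 1 h, destained 30 min. Triplicate.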

[3] = molecular target: Nuclear factor NF-kappa-B complex (Homo sapiens) (UniProt Q00653+P19838+Q04206); test: Inhibition of TNFalpha-induced nuclear factor-kappa-B (unknown origin) expressed in HEK293 cells pre-incubated for 16 hrs followed by TNFalpha stimulation for 6 hrs by luciferase reporter gene assay; type: cell-based
Sequence of Nuclear factor NF-kappa-B complex (Homo sapiens) (P19838 whole entry, looked up): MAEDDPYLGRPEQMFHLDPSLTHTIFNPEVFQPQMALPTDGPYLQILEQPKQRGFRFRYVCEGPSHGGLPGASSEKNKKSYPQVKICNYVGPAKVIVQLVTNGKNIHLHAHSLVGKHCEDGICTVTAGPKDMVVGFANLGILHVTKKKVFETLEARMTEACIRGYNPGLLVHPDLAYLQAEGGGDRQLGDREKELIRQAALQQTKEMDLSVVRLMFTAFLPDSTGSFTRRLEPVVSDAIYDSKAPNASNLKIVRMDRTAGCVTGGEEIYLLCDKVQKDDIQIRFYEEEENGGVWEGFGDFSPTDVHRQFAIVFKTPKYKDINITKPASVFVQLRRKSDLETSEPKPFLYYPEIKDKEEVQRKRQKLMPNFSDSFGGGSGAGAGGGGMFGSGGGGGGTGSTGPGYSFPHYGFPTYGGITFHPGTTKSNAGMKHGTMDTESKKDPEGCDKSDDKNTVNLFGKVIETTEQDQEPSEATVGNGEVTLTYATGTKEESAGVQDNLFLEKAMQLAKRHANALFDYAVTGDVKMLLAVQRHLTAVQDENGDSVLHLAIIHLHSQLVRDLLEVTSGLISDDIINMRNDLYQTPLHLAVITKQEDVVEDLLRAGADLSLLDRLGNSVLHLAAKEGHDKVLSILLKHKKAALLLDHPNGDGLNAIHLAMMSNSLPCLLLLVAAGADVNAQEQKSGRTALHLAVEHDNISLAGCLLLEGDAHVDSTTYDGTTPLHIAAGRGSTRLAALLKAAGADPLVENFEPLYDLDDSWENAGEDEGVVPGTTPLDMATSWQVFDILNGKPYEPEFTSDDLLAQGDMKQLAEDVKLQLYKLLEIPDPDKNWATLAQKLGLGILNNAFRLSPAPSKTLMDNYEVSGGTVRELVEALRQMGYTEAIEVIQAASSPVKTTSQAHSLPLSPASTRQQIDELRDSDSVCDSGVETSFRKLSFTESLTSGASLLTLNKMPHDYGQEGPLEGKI
Sequence of Nuclear factor NF-kappa-B complex (Homo sapiens) (Q00653 whole entry, looked up): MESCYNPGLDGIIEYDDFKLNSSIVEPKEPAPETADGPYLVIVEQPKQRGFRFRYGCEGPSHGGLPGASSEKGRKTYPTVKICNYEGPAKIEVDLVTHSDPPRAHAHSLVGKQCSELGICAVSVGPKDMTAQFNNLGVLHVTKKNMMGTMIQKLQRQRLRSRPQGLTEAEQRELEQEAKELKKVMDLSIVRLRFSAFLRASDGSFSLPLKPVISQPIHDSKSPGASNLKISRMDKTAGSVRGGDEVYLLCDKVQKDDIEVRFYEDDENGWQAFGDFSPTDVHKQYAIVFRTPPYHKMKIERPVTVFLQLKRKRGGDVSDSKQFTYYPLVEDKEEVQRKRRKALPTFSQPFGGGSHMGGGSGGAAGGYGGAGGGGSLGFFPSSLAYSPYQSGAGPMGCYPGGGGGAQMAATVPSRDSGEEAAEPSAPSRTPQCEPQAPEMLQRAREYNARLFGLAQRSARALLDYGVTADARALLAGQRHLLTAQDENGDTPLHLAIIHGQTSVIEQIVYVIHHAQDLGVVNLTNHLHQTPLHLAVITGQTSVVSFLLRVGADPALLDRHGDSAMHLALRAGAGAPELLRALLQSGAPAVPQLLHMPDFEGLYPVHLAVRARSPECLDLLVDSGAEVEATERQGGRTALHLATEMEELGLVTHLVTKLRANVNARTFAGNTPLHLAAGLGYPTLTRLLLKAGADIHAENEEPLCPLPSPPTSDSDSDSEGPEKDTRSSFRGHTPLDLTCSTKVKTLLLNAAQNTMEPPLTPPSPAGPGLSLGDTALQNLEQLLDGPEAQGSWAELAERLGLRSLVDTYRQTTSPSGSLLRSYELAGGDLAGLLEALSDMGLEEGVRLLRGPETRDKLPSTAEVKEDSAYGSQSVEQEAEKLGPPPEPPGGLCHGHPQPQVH
Sequence of Nuclear factor NF-kappa-B complex (Homo sapiens) (Q04206 whole entry, looked up): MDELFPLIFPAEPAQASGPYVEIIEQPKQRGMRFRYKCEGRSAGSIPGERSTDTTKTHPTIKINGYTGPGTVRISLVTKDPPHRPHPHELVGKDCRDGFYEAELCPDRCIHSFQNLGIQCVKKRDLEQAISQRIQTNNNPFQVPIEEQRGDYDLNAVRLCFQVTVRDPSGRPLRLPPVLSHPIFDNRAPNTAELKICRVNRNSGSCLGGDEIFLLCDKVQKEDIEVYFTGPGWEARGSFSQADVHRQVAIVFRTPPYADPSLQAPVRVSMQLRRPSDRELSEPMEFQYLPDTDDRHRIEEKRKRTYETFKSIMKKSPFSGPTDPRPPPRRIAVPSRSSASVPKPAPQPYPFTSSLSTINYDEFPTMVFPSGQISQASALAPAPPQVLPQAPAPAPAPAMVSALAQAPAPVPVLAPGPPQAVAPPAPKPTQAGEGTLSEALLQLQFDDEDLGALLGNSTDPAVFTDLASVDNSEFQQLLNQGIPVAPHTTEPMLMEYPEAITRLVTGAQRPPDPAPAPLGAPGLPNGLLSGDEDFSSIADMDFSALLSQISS
Procedure, shortened: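 NFκB reporter HEK293 cells seeded at 30,000/well in assay medium without hygromycin B and allowed to reattach overnight at 37°C, 5% CO2. Compound dilutions added for 16 h (DMSO in untreated and cell-free controls). Mouse TNFα 5 ng/mL then added for 6 h. Cells lysed with one-step luciferase reagent about 15 min at room temperature, luminescence read. Non-linear regression; triplicate, mean ± SEM.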

COLO 205 [4] = test: Induction of apoptosis in human COLO205 cells at 7.4 ug/ml after 24 hrs by propidium iodide and annexin V staining method (reference value: 14.3%); type: functional
COLO 205 [5] = test: Induction of mitochondrial membrane permeabilization in human COLO205 cells at 7.4 ug/ml by JC1 dye based staining method (reference value: 14%); type: functional
Procedure, shortened: (§1)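 COLO-205 cells, 1×10^6 per sample, exposed under the same conditions and controls as the annexin assay (camptothecin, DMSO). Then labelled with JC-1 at 200 μg/ml and scored for % cells with permeabilized mitochondrial membranes. Triplicate.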

COLO 205 [6] = test: Induction of apoptosis in human COLO205 cells assessed as caspase-3 activation at 7.4 ug/ml by FLICA staining based method; type: functional
Procedure, shortened: (§2)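 COLO-205 cells exposed under the annexin assay conditions (24 h; camptothecin and DMSO controls). Cells harvested and stained with fluorescent labelled inhibitors of caspases (FLICA) for active caspase 3/7, scored as % positive cells. Triplicate.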

COLO 205 [7] = test: Induction of apoptosis in human COLO205 cells at 3.5 ug/ml after 24 hrs by propidium iodide and annexin V staining method (reference value: 14.3%); type: functional
COLO 205 [8] = test: Induction of mitochondrial membrane permeabilization in human COLO205 cells at 3.5 ug/ml by JC1 dye based staining method (reference value: 14%); type: functional
COLO 205 [9] = test: Induction of apoptosis in human COLO205 cells assessed as caspase-3 activation at 3.5 ug/ml by FLICA staining based method; type: functional
Procedure, shortened: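 COLO-205 cells treated as in the annexin assay (24 h exposure); cells harvested and stained with fluorescent labelled caspase inhibitors (FLICA) for active caspase 3/7; read as percent of cells with active caspase; triplicate runs.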

COLO 205 [10] = test: Induction of apoptosis in human COLO205 cells at 46 ug/ml after 24 hrs by propidium iodide and annexin V staining method (reference value: 14.3%); type: functional
COLO 205 [11] = test: Induction of mitochondrial membrane permeabilization in human COLO205 cells at 46 ug/ml by JC1 dye based staining method (reference value: 14%); type: functional; procedure, shortened: as §1
COLO 205 [12] = test: Induction of apoptosis in human COLO205 cells assessed as caspase-3 activation at 46 ug/ml by FLICA staining based method; type: functional; procedure, shortened: as §2

Compound: CCCCCCCCCC(=O)Oc1ccc(/C=C/C(=O)/C=C/c2ccc(OC(=O)CCCCCCCCC)c(OC)c2)cc1OC
- IC50 [1]: 143 µg/mL (≈ 225 µM)

Compound: CCCCCCCCCCCCCCCC(=O)Oc1ccc(/C=C/C(=O)/C=C/c2ccc(OC(=O)CCCCCCCCCCCCCCC)c(OC)c2)cc1OC
- IC50 [1]: 56.1 µg/mL (≈ 69.8 µM)
- IC50 (PBMC): 40.6 µg/mL (≈ 50.5 µM)
- MIC [2]: 100 µg/mL (≈ 125 µM)

Compound: COc1cc(/C=C/C(=O)CC(=O)/C=C/c2ccc(O)c(OC)c2)ccc1O [CURCUMIN]
- IC50 [1]: 26.8 µg/mL (≈ 72.7 µM)
- IC50 (PBMC): 12.3 µg/mL (≈ 33.4 µM)
- inhibition [3]: Dose-dependent effect
- Activity (COLO 205 [4]): 27.5%
- Activity (COLO 205 [5]): 23%
- Activity (COLO 205 [6]): 23.3%

Compound: CCCCCCCCCC(=O)Oc1cc(/C=C/C(=O)/C=C/c2ccc(OC)c(OC(=O)CCCCCCCCC)c2)ccc1OC
- IC50 [1]: 66 µg/mL (≈ 104 µM)

Compound: CC[C@@]1(O)C(=O)OCc2c1cc1n(c2=O)Cc2cc3ccccc3nc2-1 [CAMPTOTHECIN]
- Activity (COLO 205 [7]): 29%
- Activity (COLO 205 [8]): 48.5%
- Activity (COLO 205 [9]): 30%

Compound: CCCCCCCCCCCCCCCC(=O)Oc1cc(/C=C/C(=O)/C=C/c2ccc(OC)c(OC(=O)CCCCCCCCCCCCCCC)c2)ccc1OC
- IC50 [1]: 70.5 µg/mL (≈ 87.8 µM)

Compound: CCCCCCCCCC(=O)Oc1cccc(/C=C/C(=O)/C=C/c2cccc(OC(=O)CCCCCCCCC)c2)c1
- IC50 [1]: 22.5 µg/mL (≈ 39.1 µM)
- IC50 (PBMC): 35.9 µg/mL (≈ 62.5 µM)
- inhibition [3]: Dose-dependent effect
- Activity (COLO 205 [10]): 27.5%
- Activity (COLO 205 [11]): 68%
- Activity (COLO 205 [12]): 19.5%
- MIC [2]: 50 µg/mL (≈ 87 µM)

Compound: CCCCCCCCCCCCCCCC(=O)Oc1cc(/C=C2\CCC/C(=C\c3ccc(OC)c(OC(=O)CCCCCCCCCCCCCCC)c3)C2=O)ccc1OC
- IC50 [1]: 130 µg/mL (≈ 154 µM)

Compound: CCCCCCCCCCCCCCCC(=O)Oc1cccc(/C=C/C(=O)/C=C/c2cccc(OC(=O)CCCCCCCCCCCCCCC)c2)c1
- IC50 [1]: 113 µg/mL (≈ 152 µM)

Compound: CCCCCCCCCCCCCCCC(=O)Oc1ccc(/C=C2\CCC/C(=C\c3ccc(OC(=O)CCCCCCCCCCCCCCC)c(OC)c3)C2=O)cc1OC
- IC50 [1]: 139 µg/mL (≈ 165 µM)

Compound: CCCCCCCCCC(=O)Oc1ccc(/C=C/C(=O)/C=C/c2ccc(OC(=O)CCCCCCCCC)cc2)cc1
- IC50 [1]: 180 µg/mL (≈ 313 µM)

Compound: CCCCCCCCCCCCCCCC(=O)Oc1cccc(/C=C2\CCC/C(=C\c3cccc(OC(=O)CCCCCCCCCCCCCCC)c3)C2=O)c1
- IC50 [1]: 29.3 µg/mL (≈ 37.4 µM)
- IC50 (PBMC): 36.3 µg/mL (≈ 46.3 µM)
- MIC [2]: 250 µg/mL (≈ 319 µM)
